Results taken from ChEMBL document CHEMBL3112552, “Structure activity relationship studies of 3-arylsulfonyl-pyrido[1,2-a]pyrimidin-4-imines as potent 5-HT₆ antagonists” (Bioorg Med Chem, 2014).
The source made the active and inactive calls. The rule behind the calls is not given here.

Tests used:
[1] = Half life in human liver microsomes at 0.5 uM in presence of NADPH; assay type: ADME
Summary of the method: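 Test compound incubated with human liver microsomes (1 mg/ml) plus NADPH (1 mM) for 0–45 min. Reactions were stopped and parent remaining in supernatant was quantified by LC–MS/MS. T1/2 was taken from the plot of % remaining versus time. Omeprazole was run as a reference control.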

[2] = target: T1, 5-hydroxytryptamine receptor 6 (Homo sapiens, UniProt P50406); test: Antagonist activity at human cloned 5-HT6 receptor expressed in HeLa cells assessed as inhibition of 5-HT-stimulated conversion of [alpha-33P]ATP to [33P]cAMP; assay type: functional, cell-based
[3] = target: T1, 5-hydroxytryptamine receptor 6; test: Displacement of [3H]LSD from human cloned 5-HT6 receptor expressed in HeLa cells; assay type: cell-based
[4] = Permeability of the compound; assay type: ADME; conditions: not told; read-out: permeability
[5] = Ratio of drug level in brain to plasma in rat at 10 mg/kg, ip; assay type: ADME, organism-based; set-up: dose 10 mg/kg, route intraperitoneal; conditions: read-out: BPR
Summary of the method: (§1)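 Rats received a single intraperitoneal dose of 10 mg/kg. Brain and plasma drug levels were measured 30 minutes post-dose, and the brain/plasma ratio was derived from them.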

[6] = Oral bioavailability in rat; assay type: ADME, organism-based; conditions: in vivo
Brain = test: Drug uptake in rat brain at 10 mg/kg, ip; assay type: ADME, organism-based; set-up: dose 10 mg/kg, route intraperitoneal; conditions: in vivo, read-out: Drug uptake; summary of the method: as §1

T1 sequence (P50406 whole entry): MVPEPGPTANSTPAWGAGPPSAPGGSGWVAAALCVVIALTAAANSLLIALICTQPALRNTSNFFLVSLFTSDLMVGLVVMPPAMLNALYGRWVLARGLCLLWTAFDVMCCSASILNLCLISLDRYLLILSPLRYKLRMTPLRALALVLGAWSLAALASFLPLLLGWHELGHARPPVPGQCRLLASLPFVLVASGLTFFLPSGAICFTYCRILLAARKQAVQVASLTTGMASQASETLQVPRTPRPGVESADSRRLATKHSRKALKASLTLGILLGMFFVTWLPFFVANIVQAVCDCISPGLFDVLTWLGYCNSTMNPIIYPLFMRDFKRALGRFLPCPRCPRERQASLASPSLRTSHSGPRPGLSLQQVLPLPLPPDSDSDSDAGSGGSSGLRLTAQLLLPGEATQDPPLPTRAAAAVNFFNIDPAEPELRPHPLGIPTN

SMILES | half-life at 0.5 µM [1] | antagonist activity (active/inactive call) [2] | IC50 [3] | Papp [4] | Kp [5] | bioavailability [6] | concentration (Brain)
CSc1nc2ccccn2c(=N)c1S(=O)(=O)c1ccc(Cl)c(Cl)c1 | 3.1 min | Active | 0.018 µM | – | – | – | –
CSc1nc2ccccn2c(=N)c1S(=O)(=O)c1cc(C)c(Cl)cc1C | 4.1 min | Active | 0.05 µM | – | – | – | –
CSc1nc2c(C)cc(Br)cn2c(=N)c1S(=O)(=O)c1ccccc1 | – | Active | 0.012 µM | – | – | – | –
C/N=c1/c(S(=O)(=O)c2ccccc2)c(SC)nc2ccccn12 | 2.8 min | Active | 0.12 µM | – | – | – | –
CSc1nc2c3ccccc3ccn2c(=N)c1S(=O)(=O)c1ccccc1 | 7.9 min | Active | 0.055 µM | – | – | – | –
CSc1nc2ccccn2c(=N)c1S(=O)(=O)c1ccccc1Cl | – | Active | 0.011 µM | – | – | – | –
CSc1nc2c(C)cccn2c(=N)c1S(=O)(=O)c1ccccc1 | – | Active | 0.0034 µM | – | – | – | –
CSc1nc2ccccn2c(=O)c1S(=O)(=O)c1ccccc1 | 40 min | Active | 0.052 µM | – | – | – | –
CSc1nc2ccc(C)cn2c(=N)c1S(=O)(=O)c1ccccc1 | – | Active | 0.0013 µM | – | – | – | –
CSc1nc2ccccn2c(=N)c1S(=O)(=O)c1ccccc1 | 5.2 min | Active | – | 170 nm/s | 1.2 | < 1% | 1.9 µM
CSc1nc2c(C)cc(Cc3ccccc3)cn2c(=N)c1S(=O)(=O)c1ccccc1 | – | Active | 0.06 µM | – | – | – | –
CSc1nc2c(Br)cc(C)cn2c(=N)c1S(=O)(=O)c1ccccc1 | – | Active | 0.126 µM | – | – | – | –
CSc1nc2ccccn2c(=N)c1S(=O)(=O)c1ccc(F)cc1 | 3.1 min | Active | 0.022 µM | – | – | – | –
CSc1nc2ccc(F)cn2c(=N)c1S(=O)(=O)c1ccccc1 | – | Active | 0.028 µM | – | – | – | –
CSc1nc2ccc(C(N)=O)cn2c(=N)c1S(=O)(=O)c1ccccc1 | – | Active | 0.0088 µM | – | – | – | –
CSc1nc2ccc(Br)cn2c(=N)c1S(=O)(=O)c1ccccc1 | 7.5 min | Active | 0.056 µM | – | – | – | –
CCCc1ccn2c(=N)c(S(=O)(=O)c3ccccc3)c(SC)nc2c1 | – | Active | 0.7 µM | – | – | – | –
CCNc1nc2ccccn2c(=N)c1S(=O)(=O)c1ccccc1 | – | Active | 0.002 µM | – | – | – | –

SMILES | half-life at 0.5 µM [1] | antagonist activity (active/inactive call) [2] | IC50 [3] | Papp [4] | Kp [5] | bioavailability [6] | concentration (Brain)
C[S+]([O-])c1nc2ccccn2c(=N)c1S(=O)(=O)c1ccccc1 (stereo unspecified) | – | Active | 0.25 µM | – | – | – | –
CSc1nc2ccc(Cl)cn2c(=N)c1S(=O)(=O)c1ccccc1 | – | Active | 0.028 µM | – | – | – | –
CCc1ccn2c(=N)c(S(=O)(=O)c3ccccc3)c(SC)nc2c1 | – | Active | 0.08 µM | – | – | – | –
CNc1nc2ccccn2c(=N)c1S(=O)(=O)c1ccccc1 | 7.2 min | Active | 0.0024 µM | – | – | – | –
CSc1nc2c(Cc3ccccc3)cccn2c(=N)c1S(=O)(=O)c1ccccc1 | 5.5 min | Active | 0.33 µM | – | – | – | –
Cc1ccc(Nc2nc3ccc(C)cn3c(=N)c2S(=O)(=O)c2ccccc2)nc1 | – | Active | 0.06 µM | – | – | – | –
CSc1nc2c3ncccc3ccn2c(=N)c1S(=O)(=O)c1ccccc1 | – | Active | 0.057 µM | – | – | – | –
COC(=O)c1ccc2nc(SC)c(S(=O)(=O)c3ccccc3)c(=N)n2c1 | – | Active | 0.47 µM | – | – | – | –
CSc1nc2cc(C)ccn2c(=N)c1S(=O)(=O)c1ccccc1 | – | Active | 0.041 µM | – | – | – | –
CSc1nc2ccccn2/c(=N\C(C)=O)c1S(=O)(=O)c1ccccc1 | 43 min | Active | 0.083 µM | – | – | – | –
CSc1nc2ccccn2c(=N)c1S(=O)(=O)c1ccc(OC(F)(F)F)cc1 | 2.8 min | Active | 0.42 µM | – | – | – | –
CSc1nc2ccccn2c(=N)c1S(=O)(=O)c1ccc2ccccc2c1 | – | Active | 0.059 µM | – | – | – | –
N=c1c(S(=O)(=O)c2ccccc2)c(NCCO)nc2ccccn12 | – | Active | 0.042 µM | – | – | – | –
CCOc1nc2ccccn2c(=N)c1S(=O)(=O)c1ccccc1 | – | Active | 0.012 µM | – | – | – | –
COc1ccc2[nH]c([S+]([O-])Cc3ncc(C)c(OC)c3C)nc2c1 (stereo unspecified) [OMEPRAZOLE] | 26 min | – | – | – | – | – | –
CSc1nc2ccccn2c(=N)c1S(=O)(=O)c1ccc(C(C)(C)C)cc1 | 3.9 min | Active | 0.065 µM | – | – | – | –
COc1nc2ccccn2c(=N)c1S(=O)(=O)c1ccccc1 | 13.7 min | Active | 0.021 µM | – | – | – | –
